Reference: PMC2805153 (Molecular cancer therapeutics, 2009)
“Also recorded” adds a separate entry of the source. Blank lines part the entries; values can stand above or below the compound they belong to.

Tests used:
[1] = system: human breast tumor cells; test: Growth assay, breast tumor cells in general; assay type: cell-based; settings: SK-BR-3 and MDA-MB-231 breast tumor cells, 72 hours of treatment
Method in brief: (§1)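 SK-BR-3 and MDA-MB-231 cells were grown in RPMI 1640 with 1.5% FBS at 37°C and 5% CO2, seeded at 5,000/well, and rested 18–24 h. Test compound or vehicle was added for 72 h (DMSO ≤0.2%). CellTiter-Glo ATP luminescence gave viable cells.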

[2] = molecular target: PDE5A (Homo sapiens, UniProt O76074); test: Recombinant PDE isozyme IMAP FP assay; assay type: biochemical
Method in brief: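 Commercial recombinant PDE isozyme at 0.25 mg/mL, preincubated with test compound 30 min at 30°C. Substrate mix of 25 nM each fluorescein-cAMP and TAMRA-cGMP then added for 90 min at 30°C, with cAMP and cGMP hydrolysis read together. Binding reagent stops reaction; IMAP fluorescence polarization read. DMSO ≤2%. IC50 from 10 concentrations, ≥2 replicates each, versus vehicle, four-parameter logistic fit; experiments repeated at least twice.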

[3] = system: HMEC; test: Caspase3/7 Glo apoptosis assay; assay type: cell-based, human; settings: 5 hours, staurosporine 1μM positive control
Method in brief: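 HMEC grown in MEGM complete medium were seeded at 10,000 cells/well and left 18–24 h. They were then exposed to test compound or vehicle (DMSO ≤0.2%), with 1μM staurosporine as positive control. Apoptosis was read as Caspase3/7 Glo luminescence from cleavage of a caspase 3/7 substrate.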

[4] = system: MDA-MB-231 cells; test: Intracellular cGMP assay; assay type: cell-based, human
Method in brief: (§2)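 Cells were seeded at 1×10^6 per 10 cm dish: HMEC in MEGM, MDA-MB-231 in RPMI 1640 with 1.5% FBS. After 48 h they were exposed to test compound or vehicle for 30 min, then lysed. Intracellular cGMP was measured by direct competitive EIA, optical density at 630 nm.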

[5] = system: PKG (VASP phosphorylation) in MDA-MB-231 cells; test: VASP Ser239 phosphorylation western blot; assay type: cell-based, human
Method in brief: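 MDA-MB-231 cells were treated with test compound across doses and times, then lysed in Tris-acetate/Triton X-100/NaF buffer at pH 7.4. Lysate (30 μg protein) was separated by 12% SDS-PAGE and transferred to nitrocellulose, blocked in 5% BSA in TBS-0.05% Tween-20. Blots were probed for phospho-VASP Ser239 and total VASP with HRP secondaries and detected by chemiluminescence on film.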

[6] = system: PDE activity in SK-BR-3 and MDA-MB-231 cell lysates; test: IMAP FP PDE assay in tumor cell lysates; assay type: biochemical, human; settings: for inhibition of cGMP hydrolysis: tumor cell lysates, TAMRA-cGMP substrate
[7] = system: MDA-MB-231 breast tumor cells; test: Growth assay; assay type: cell-based, human
Method in brief: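 MDA-MB-231 cells went into RPMI 1640 with 1.5% FBS at 5,000/well and rested 18–24 h. Optional 1 h pretreatment with NOR-3 came next, then test compound or vehicle for 72 h (DMSO ≤0.2%). Viable cells were read as ATP luminescence (CellTiter-Glo).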

[8] = system: normal human mammary epithelial cells (HMEC); test: Growth assay; assay type: cell-based; settings: 72 h, read-out: growth inhibition IC50
Method in brief: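 Primary normal mammary epithelial cells were grown in MEGM complete medium and seeded at 5,000/well. After 18–24 h they received test compound or vehicle for 72 h (DMSO ≤0.2%). ATP-based luminescence (CellTiter-Glo) measured viable cells.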

[9] = molecular target: PDE6C (Homo sapiens, UniProt P51160); test: Recombinant PDE isozyme IMAP FP assay; assay type: biochemical; settings: cGMP substrate; SS tested up to 200 μM
[10] = system: SK-BR-3 breast tumor cells; test: Growth assay; assay type: cell-based; settings: Homo sapiens, SK-BR-3, 72 h, read-out: growth inhibition IC50
Method in brief: as §1

[11] = system: ZR75-1 breast tumor cells; test: Growth assay; assay type: cell-based; settings: Homo sapiens, ZR-75-1, 72 h, read-out: growth inhibition IC50
Method in brief: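 Cells seeded at 5,000/well were rested 18–24 h, then treated with test compound or vehicle for 72 h (DMSO ≤0.2%). Growth was scored as viable-cell ATP luminescence (CellTiter-Glo) against vehicle.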

[12] = molecular target: PDE8A (Homo sapiens, UniProt O60658); test: Recombinant PDE isozyme IMAP FP assay; assay type: biochemical; settings: cAMP substrate; SS tested up to 200 μM
Chain of PDE8A (O60658 whole entry): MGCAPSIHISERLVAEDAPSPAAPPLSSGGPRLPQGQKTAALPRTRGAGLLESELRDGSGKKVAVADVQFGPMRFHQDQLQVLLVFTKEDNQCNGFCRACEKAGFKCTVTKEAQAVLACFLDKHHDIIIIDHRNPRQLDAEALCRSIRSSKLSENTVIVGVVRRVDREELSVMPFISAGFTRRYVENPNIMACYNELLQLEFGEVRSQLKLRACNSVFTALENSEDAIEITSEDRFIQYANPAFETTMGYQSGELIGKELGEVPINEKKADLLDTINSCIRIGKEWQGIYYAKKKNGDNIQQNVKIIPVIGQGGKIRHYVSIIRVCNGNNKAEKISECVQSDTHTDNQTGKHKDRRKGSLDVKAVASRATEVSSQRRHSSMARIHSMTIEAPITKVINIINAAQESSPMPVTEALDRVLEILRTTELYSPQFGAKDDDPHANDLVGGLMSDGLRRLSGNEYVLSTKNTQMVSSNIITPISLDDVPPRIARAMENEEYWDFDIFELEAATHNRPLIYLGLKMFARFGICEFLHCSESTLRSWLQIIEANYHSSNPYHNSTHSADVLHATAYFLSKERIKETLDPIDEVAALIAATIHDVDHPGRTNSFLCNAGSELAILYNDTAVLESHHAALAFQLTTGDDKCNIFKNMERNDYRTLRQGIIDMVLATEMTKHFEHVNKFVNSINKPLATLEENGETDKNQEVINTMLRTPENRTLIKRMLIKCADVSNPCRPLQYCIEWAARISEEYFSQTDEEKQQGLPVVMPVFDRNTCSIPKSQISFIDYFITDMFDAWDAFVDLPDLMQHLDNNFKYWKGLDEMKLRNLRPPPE

[13] = system: MDA-MB-231, SKBR3, and ZR75-1 cells; test: Caspase3/7 Glo apoptosis assay; assay type: cell-based, human; settings: 100 μM, 5 hours
Method in brief: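 MDA-MB-231 and SK-BR-3 cells were kept in RPMI 1640 with 10% FBS, with serum cut to 1.5% FBS for the assay, at 37°C and 5% CO2. Cells were seeded at 10,000/well, rested 18–24 h, then given test compound or vehicle (DMSO ≤0.2%). Caspase 3/7 activation was read as luminescence from Caspase3/7 Glo substrate cleavage.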

[14] = molecular target: PDE7A (Homo sapiens, UniProt Q13946); test: Recombinant PDE isozyme IMAP FP assay; assay type: biochemical; settings: cAMP substrate; SS tested up to 200 μM
Chain of PDE7A (Q13946 whole entry): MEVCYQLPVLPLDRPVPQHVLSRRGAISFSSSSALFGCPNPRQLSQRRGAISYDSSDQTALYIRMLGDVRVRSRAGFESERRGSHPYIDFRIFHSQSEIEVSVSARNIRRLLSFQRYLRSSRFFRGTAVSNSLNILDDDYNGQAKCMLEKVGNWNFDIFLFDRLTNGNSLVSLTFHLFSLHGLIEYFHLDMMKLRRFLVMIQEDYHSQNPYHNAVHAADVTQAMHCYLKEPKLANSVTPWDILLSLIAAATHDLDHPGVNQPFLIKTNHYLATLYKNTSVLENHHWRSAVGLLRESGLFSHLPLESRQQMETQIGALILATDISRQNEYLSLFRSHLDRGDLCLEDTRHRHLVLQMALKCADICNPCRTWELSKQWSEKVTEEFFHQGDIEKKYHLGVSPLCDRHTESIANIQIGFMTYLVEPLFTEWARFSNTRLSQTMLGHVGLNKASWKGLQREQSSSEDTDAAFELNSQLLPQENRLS

[15] = molecular target: PDE9A (Homo sapiens, UniProt O76083); test: Recombinant PDE isozyme IMAP FP assay; assay type: biochemical; settings: cGMP substrate; SS tested up to 200 μM
Chain of PDE9A (O76083 whole entry): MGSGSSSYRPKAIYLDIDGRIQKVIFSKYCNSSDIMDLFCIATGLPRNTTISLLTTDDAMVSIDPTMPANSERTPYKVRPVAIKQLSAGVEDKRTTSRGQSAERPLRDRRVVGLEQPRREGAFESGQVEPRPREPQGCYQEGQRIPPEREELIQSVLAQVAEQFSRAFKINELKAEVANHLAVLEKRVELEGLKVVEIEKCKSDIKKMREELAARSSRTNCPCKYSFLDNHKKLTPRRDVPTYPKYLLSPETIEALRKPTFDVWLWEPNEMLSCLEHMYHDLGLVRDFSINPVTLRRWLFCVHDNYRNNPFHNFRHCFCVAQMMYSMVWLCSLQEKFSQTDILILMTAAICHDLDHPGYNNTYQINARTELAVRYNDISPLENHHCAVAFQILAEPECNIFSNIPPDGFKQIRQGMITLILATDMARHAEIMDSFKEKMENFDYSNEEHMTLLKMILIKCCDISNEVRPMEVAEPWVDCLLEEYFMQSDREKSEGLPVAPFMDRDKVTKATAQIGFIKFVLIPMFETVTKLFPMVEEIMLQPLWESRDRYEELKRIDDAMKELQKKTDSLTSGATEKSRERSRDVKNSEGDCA

[16] = system: COX-1; settings: read-out: IC50 to inhibit COX-1; cited from earlier work
[17] = system: breast tumor cells; test: TUNEL labeling; assay type: cell-based, human; settings: data not shown
[18] = molecular target: PDE10A (Homo sapiens, UniProt Q9Y233); test: Recombinant PDE isozyme IMAP FP assay; assay type: biochemical; settings: SS tested up to 200 μM
Chain of PDE10A (Q9Y233 290-1055 limits assumed): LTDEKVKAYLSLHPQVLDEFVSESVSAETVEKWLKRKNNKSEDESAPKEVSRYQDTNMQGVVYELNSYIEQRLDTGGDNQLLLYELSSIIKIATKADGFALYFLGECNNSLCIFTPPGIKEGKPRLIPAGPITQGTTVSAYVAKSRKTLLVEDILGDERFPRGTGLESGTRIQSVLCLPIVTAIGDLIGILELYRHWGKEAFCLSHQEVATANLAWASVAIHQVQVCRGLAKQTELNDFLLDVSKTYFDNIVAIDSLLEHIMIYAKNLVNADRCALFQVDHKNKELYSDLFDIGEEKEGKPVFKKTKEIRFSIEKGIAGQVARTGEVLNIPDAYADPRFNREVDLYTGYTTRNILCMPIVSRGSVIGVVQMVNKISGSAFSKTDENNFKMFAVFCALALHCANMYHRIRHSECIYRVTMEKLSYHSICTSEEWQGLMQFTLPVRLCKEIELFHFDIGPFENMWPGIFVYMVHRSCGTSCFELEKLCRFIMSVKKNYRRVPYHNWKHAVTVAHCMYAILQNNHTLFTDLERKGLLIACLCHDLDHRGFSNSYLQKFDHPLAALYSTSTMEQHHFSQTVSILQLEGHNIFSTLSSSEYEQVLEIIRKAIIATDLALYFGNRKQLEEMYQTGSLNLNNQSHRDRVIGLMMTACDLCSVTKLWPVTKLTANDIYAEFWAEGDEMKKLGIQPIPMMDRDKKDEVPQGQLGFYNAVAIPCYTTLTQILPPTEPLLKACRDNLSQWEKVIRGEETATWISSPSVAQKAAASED

[19] = system: PDE activity in HMEC lysates; test: IMAP FP PDE assay in HMEC lysates; assay type: biochemical, human
Method in brief: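 HMEC were lysed in ice-cold buffer (20mM Tris-acetate, 5mM Mg acetate, 1mM EGTA, 0.8% Triton X-100, 50mM NaF, protease inhibitors, pH 7.4) and cleared at 10,000g, 10 min, 4°C. Lysate at 0.25 mg/mL was preincubated with test compound 30 min at 30°C. Substrate was 25 nM each Fl-cAMP and TAMRA-cGMP, run 90 min at 30°C. Reactions were stopped with IMAP binding reagent and read by FP (DMSO ≤2%). IC50 came from 10 concentrations, ≥2 replicates.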

[20] = molecular target: PDE4A (Homo sapiens, UniProt P27815); test: Recombinant PDE isozyme IMAP FP assay; assay type: biochemical; settings: cAMP substrate; SS tested up to 200 μM
Chain of PDE4A (P27815 whole entry): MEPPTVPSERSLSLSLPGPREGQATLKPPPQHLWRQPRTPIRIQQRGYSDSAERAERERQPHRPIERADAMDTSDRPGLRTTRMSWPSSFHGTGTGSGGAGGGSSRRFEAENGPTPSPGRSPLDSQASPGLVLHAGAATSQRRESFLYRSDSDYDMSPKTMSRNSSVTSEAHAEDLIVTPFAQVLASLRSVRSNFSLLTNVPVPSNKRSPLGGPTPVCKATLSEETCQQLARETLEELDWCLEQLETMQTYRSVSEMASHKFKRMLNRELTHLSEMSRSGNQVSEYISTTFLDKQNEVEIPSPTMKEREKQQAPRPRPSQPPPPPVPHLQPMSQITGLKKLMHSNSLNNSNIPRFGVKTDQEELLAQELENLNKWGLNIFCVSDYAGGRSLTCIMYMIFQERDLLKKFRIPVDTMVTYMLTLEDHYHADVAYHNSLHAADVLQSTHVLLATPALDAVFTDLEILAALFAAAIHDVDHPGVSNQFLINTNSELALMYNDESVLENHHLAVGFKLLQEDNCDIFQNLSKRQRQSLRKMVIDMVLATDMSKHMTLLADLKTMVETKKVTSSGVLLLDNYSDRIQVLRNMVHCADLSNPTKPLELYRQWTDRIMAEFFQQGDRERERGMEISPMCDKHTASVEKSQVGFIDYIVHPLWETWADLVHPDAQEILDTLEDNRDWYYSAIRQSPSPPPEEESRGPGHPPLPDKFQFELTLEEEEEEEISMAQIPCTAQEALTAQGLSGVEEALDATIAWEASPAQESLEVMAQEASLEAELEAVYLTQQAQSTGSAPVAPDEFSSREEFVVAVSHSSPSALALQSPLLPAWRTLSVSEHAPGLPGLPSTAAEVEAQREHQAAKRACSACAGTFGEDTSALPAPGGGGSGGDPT

[21] = system: breast tumor cells; test: Cell cycle distribution; assay type: cell-based, human; settings: conditions of the growth assays, data not shown
[22] = system: HMEC; test: Intracellular cGMP assay; assay type: cell-based, human; settings: 30 minutes of treatment
Method in brief: as §2

[23] = molecular target: PDE11A (Homo sapiens, UniProt Q9HCR9); test: Recombinant PDE isozyme IMAP FP assay; assay type: biochemical; settings: SS tested up to 200 μM
Chain of PDE11A (Q9HCR9 whole entry): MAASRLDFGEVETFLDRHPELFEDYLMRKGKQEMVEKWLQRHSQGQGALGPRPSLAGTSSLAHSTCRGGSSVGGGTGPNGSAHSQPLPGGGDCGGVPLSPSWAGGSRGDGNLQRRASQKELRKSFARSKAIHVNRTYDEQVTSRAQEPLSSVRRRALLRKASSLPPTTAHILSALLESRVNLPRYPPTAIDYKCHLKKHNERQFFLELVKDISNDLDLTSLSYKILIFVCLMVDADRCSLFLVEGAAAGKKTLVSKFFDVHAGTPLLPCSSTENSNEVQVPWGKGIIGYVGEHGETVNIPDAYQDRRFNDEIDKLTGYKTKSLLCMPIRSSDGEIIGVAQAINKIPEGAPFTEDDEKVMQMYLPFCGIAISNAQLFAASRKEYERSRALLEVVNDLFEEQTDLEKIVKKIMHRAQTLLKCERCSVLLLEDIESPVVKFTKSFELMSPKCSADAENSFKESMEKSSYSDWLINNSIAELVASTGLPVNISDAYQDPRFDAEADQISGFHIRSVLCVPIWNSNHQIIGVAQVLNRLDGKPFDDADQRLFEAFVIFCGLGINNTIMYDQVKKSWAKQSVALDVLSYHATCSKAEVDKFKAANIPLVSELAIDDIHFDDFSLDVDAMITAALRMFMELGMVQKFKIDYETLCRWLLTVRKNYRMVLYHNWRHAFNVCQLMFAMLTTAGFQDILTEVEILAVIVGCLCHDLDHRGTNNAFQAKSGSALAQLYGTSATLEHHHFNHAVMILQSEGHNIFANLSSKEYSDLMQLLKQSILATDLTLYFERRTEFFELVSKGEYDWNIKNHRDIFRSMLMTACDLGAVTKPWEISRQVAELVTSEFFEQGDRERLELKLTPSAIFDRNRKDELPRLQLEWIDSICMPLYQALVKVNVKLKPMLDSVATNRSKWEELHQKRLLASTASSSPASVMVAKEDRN

[24] = breast tumor cells, line not given
[25] = MDA-MB-231, 30 minutes of treatment

SMILES: COCc1nc2c([nH]1)c(=O)n(C)c(=O)n2CC(C)C [8-methoxymethyl-IBMX]
tumor cell growth inhibitory activity [1]: none were found to be active

SMILES: COc1ccc(C2CNC(=O)C2)cc1OC1CCCC1 (centres unmarked) [rolipram]
tumor cell growth inhibitory activity [1]: none were found to be active

IC50 [2]: 14.3 µM
SMILES: Clc1cccc(Nc2nnc(-c3ccccc3)c3ccccc23)c1 [MY5445, 1-(3-chloroanilino)-4-phenylphthalazine]
tumor cell growth inhibitory activity [1]: inhibited breast tumor cell growth

SMILES: CN[C@@H]1C[C@H]2O[C@@](C)([C@@H]1OC)n1c3ccccc3c3c4c(c5c6ccccc6n2c5c31)C(=O)NC4 [staurosporine]
activation of caspases 3 and 7 [3]: increased caspase activity

SMILES: CC/C(=C\C(=N/O)C(N)=O)C(C)[N+](=O)[O-] (racemic) [NOR-3, (±)-(E)-Ethyl-2-((E)-hydroxyimino)-5-nitro-3-hexenamide]
tumor cell growth inhibitory activity [1]: inhibited the growth

SMILES: CC(C)Cn1c(=O)n(C)c(=O)c2[nH]cnc21 [IBMX, 3-Isobutyl-1-methylxanthine]
tumor cell growth inhibitory activity [1]: none were found to be active

SMILES: Cc1[nH]c(=O)c(C#N)cc1-c1ccncc1 [milrinone]
tumor cell growth inhibitory activity [1]: none were found to be active

SMILES: COc1cc2c(cc1OC)-c1c/c(=N\c3c(C)cc(C)cc3C)n(C)c(=O)n1CC2 [Trequinsin, trequinsin]
tumor cell growth inhibitory activity [1]: inhibited breast tumor cell growth

SMILES: OCCN(CCO)c1nc(N2CCCCC2)c2nc(N(CCO)CCO)nc(N3CCCCC3)c2n1 [dipyridamole]
tumor cell growth inhibitory activity [1]: none were found to be active

SMILES: C=C[C@@]1(C)CC(=O)[C@]2(O)[C@@]3(C)[C@@H](O)CCC(C)(C)[C@@H]3[C@H](O)[C@H](OC(C)=O)[C@@]2(C)O1 [forskolin]
tumor cell growth inhibitory activity [1]: no significant growth inhibitory activity

SMILES: CCCOc1ccccc1-c1nc2nn[nH]c2c(=O)[nH]1 [zaprinast]
tumor cell growth inhibitory activity [1]: none were found to be active

SMILES: CCCCCC[C@@H]([C@@H](C)O)n1cnc2c(N)ncnc21 (racemic) [EHNA]
tumor cell growth inhibitory activity [1]: none were found to be active

SMILES: CCCc1nn(C)c2c(=O)[nH]c(-c3cc(S(=O)(=O)N4CCN(C)CC4)ccc3OCC)nc12 [sildenafil]
increase of intracellular cGMP levels [4, 24]: unable to significantly increase intracellular cGMP levels
PKG activation [5, 24]: unable to significantly increase intracellular cGMP levels or activate PKG
tumor cell growth inhibitory activity [1]: none were found to be active; also recorded: unable to inhibit breast tumor cell growth
inhibition of cGMP hydrolysis [6]: inhibit the majority of cGMP PDE activity

SMILES: O=C1C(Nc2ccccc2)=CC(=O)c2ncccc21 [LY83583]
effect on sensitivity to growth inhibition by doxorubicin ([7]; MDA-MB-231, control experiment, data not shown): ineffective

SMILES: CSc1ccc(/C=C2/C(C)=C(CC(=O)O)c3cc(F)ccc32)cc1 [SS, sulindac sulfide]
IC50 [8]: 163 µM
IC50, cGMP hydrolysis by PDE6C [9]: Inactive
IC50 [10]: 59 µM
IC50 [11]: 76 µM
IC50, cAMP hydrolysis by PDE8A [12]: Inactive
change of growth inhibition IC50 after pre-treatment with GC activator NOR-3 ([7]; 1 hour pretreatment with NOR-3, 72 hours of SS treatment): significant reduction in the IC50 value
IC50, cAMP hydrolysis by PDE7A [14]: Inactive
IC50, cGMP hydrolysis by PDE9A [15]: Inactive
VASP phosphorylation at serine 239 (p-VASP levels) ([5]; MDA-MB-231, dose- and time-dependent): increased the levels of phosphorylated VASP
TUNEL labeling [17]: increased TUNEL labeling
inhibition of cAMP hydrolysis ([6]; breast tumor cell lysates, Fl-cAMP substrate): did not significantly affect
inhibition of cGMP hydrolysis [6]: inhibited cGMP hydrolysis
activation of caspases 3 and 7 [3]: resistant
IC50, cAMP hydrolysis by PDE10A ([18]; cAMP substrate): Inactive
IC50, cGMP hydrolysis by PDE10A ([18]; cGMP substrate): Inactive
inhibition of cAMP hydrolysis [19]: did not affect
inhibition of cGMP hydrolysis [19]: did not affect
IC50, cAMP hydrolysis by PDE4A [20]: Inactive
effect on cell cycle distribution [21]: did not have a significant effect
increase of intracellular cGMP levels [22]: failed to induce cGMP levels
IC50, cAMP hydrolysis by PDE11A ([23]; cAMP substrate): Inactive
IC50, cGMP hydrolysis by PDE11A ([23]; cGMP substrate): Inactive
